Measured values taken from ChEMBL document CHEMBL4011623, “Development of 1-((1,4-trans)-4-Aryloxycyclohexyl)-3-arylurea Activators of Heme-Regulated Inhibitor as Selective Activators of the Eukaryotic Initiation Factor 2 Alpha (eIF2α) Phosphorylation Arm of the Integrated Endoplasmic Reticulum Stress Response” (J Med Chem, 2017).

What was measured:
[1] = biological target: Eukaryotic translation initiation factor 2-alpha kinase 1 (Mus musculus) (UniProt Q9Z2R9); assay: Activation of HRI in mouse KLN cells transfected with 5'UTR of ATF-4 mRNA fused firefly luciferase mRNA and 5'UTR lacking uORF fused renila luciferase mRNA assessed as increase in eIF2alpha phosphorylation by measuring ratio of firefly luciferase to renila luciferase at 1.25 uM after 16 hrs; type: cell-based
Chain of Eukaryotic translation initiation factor 2-alpha kinase 1 (Mus musculus) (Q9Z2R9 whole entry, the tested form may be a part): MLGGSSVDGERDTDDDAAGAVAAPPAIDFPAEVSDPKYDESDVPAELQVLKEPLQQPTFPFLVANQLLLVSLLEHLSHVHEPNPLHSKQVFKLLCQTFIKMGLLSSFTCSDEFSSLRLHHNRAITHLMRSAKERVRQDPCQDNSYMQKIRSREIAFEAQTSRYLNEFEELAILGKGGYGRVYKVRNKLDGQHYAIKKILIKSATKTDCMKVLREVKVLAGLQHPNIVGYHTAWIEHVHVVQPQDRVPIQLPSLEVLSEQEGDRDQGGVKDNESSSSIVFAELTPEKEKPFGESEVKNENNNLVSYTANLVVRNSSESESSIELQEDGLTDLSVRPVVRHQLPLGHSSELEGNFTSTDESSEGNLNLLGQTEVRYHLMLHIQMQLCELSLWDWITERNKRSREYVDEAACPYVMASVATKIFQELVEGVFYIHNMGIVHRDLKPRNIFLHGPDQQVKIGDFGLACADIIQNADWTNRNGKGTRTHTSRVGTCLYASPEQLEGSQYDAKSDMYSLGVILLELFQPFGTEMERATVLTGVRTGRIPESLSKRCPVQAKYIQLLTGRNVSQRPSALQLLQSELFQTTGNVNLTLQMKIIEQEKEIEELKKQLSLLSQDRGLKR

[2] = biological target: Eukaryotic translation initiation factor 2-alpha kinase 1 (Mus musculus) (UniProt Q9Z2R9); assay: Activation of HRI in mouse KLN cells transfected with 5'UTR of ATF-4 mRNA fused firefly luciferase mRNA and 5'UTR lacking uORF fused renila luciferase mRNA assessed as increase in eIF2alpha phosphorylation by measuring ratio of firefly luciferase to renila luciferase at 5 uM after 16 hrs; type: cell-based
[3] = Antiproliferative activity against human CRL2813 cells after 5 days by sulforhodamine B assay; type: functional, cell-based; conditions: CRL2813, 120 h
Procedure, shortened: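 CRL-2813 melanoma cells grown 5 days with 0.5–20 μM compound, then fixed in cold 10% TCA and stained with sulforhodamine B. Bound dye measured. Growth % = 100×(T−T0)/(C−T0), with T0 at time zero. IC50 is the concentration giving 50% growth inhibition.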

[4] = biological target: Eukaryotic translation initiation factor 2-alpha kinase 1 (Mus musculus) (UniProt Q9Z2R9); assay: Activation of HRI in mouse KLN cells transfected with 5'UTR of ATF-4 mRNA fused firefly luciferase mRNA and 5'UTR lacking uORF fused renila luciferase mRNA assessed as increase in eIF2alpha phosphorylation by measuring ratio of firefly luciferase to renila luciferase after 16 hrs; type: cell-based

Ratio [1] | Ratio [2] | Activity [4] | Structure (SMILES) | IC50 [3] [nM]
3.37 | 10.1 | – | O=C(Nc1cccc(C(F)(F)F)c1)N[C@H]1CC[C@H](Oc2ccc(OC(F)(F)F)cc2)CC1 | 820
1.04 | 1.57 | Dose-dependent effect | NC(=O)c1cc(O[C@H]2CC[C@H](NC(=O)Nc3cccc(OC(F)(F)F)c3)CC2)ccc1C(F)(F)F | 3660
0.85 | 4.31 | Dose-dependent effect | CC(=O)Nc1cc(C(F)(F)F)ccc1O[C@H]1CC[C@H](NC(=O)Nc2cccc(OC(F)(F)F)c2)CC1 | 1500
0.91 | 1.49 | Dose-dependent effect | NC(=O)c1cc(C(F)(F)F)ccc1O[C@H]1CC[C@H](NC(=O)Nc2cccc(C(F)(F)F)c2)CC1 | 2760
2.87 | 10.7 | Dose-dependent effect | O=C(Nc1cccc(OC(F)(F)F)c1)N[C@H]1CC[C@H](Oc2ccc(OC(F)(F)F)cc2)CC1 | 1450
0.88 | 5.13 | Dose-dependent effect | NC(=O)c1cc(C(F)(F)F)ccc1O[C@H]1CC[C@H](NC(=O)Nc2cccc(OC(F)(F)F)c2)CC1 | 1530
0.79 | 1.12 | Dose-dependent effect | NC(=O)c1cc(O[C@H]2CC[C@H](NC(=O)Nc3cccc(C(F)(F)F)c3)CC2)ccc1C(F)(F)F | 3360

The next lines start with the compound.

Structure (SMILES) | Ratio [1] | Ratio [2] | Activity [4] | IC50 [3] [nM]
N#Cc1ccc(O[C@H]2CC[C@H](NC(=O)Nc3cccc(C#N)c3)CC2)cc1 | 1.01 | 1.15 | Dose-dependent effect | 8200
CC(=O)Nc1cc(C(F)(F)F)ccc1O[C@H]1CC[C@H](NC(=O)Nc2cccc(C(F)(F)F)c2)CC1 | 0.84 | 3.9 | Dose-dependent effect | 1460
N#Cc1ccc(NC(=O)N[C@H]2CC[C@H](Oc3ccc(C#N)cc3)CC2)cc1 | 1.03 | 1.38 | Dose-dependent effect | 9030
N#Cc1ccc(O[C@H]2CC[C@H](NC(=O)Nc3cccc(C(F)(F)F)c3)CC2)cc1 | 0.92 | 3.23 | Dose-dependent effect | 6060
N#Cc1cccc(NC(=O)N[C@H]2CC[C@H](Oc3ccc(C(F)(F)F)cc3)CC2)c1 | 0.96 | 7 | Dose-dependent effect | 940
O=C(Nc1cccc(C(F)(F)F)c1)N[C@H]1CC[C@H](Oc2ccc(C(F)(F)F)cc2[N+](=O)[O-])CC1 | 0.96 | 3.28 | Dose-dependent effect | 5510
N#Cc1cc(C(F)(F)F)ccc1O[C@H]1CC[C@H](NC(=O)Nc2cccc(C(F)(F)F)c2)CC1 | 1.01 | 6.3 | Dose-dependent effect | 1470
O=C(Nc1ccc(Oc2ccc(C(F)(F)F)cc2)cc1)Nc1cccc(C(F)(F)F)c1 | 3.31 | 8.99 | Dose-dependent effect | 440
O=C(Nc1ccc(Oc2ccc(C(F)(F)F)cc2)cc1)Nc1cccc(OC(F)(F)F)c1 | 2.37 | 6.73 | Dose-dependent effect | 500
O=C(Nc1cccc(C(F)(F)F)c1)N[C@H]1CC[C@H](Oc2ccc(C(F)(F)F)cn2)CC1 | 1.02 | 6.11 | Dose-dependent effect | 1570
N#Cc1cc(C#N)cc(NC(=O)N[C@H]2CC[C@H](Oc3ccc(C(F)(F)F)cc3)CC2)c1 | 1.51 | 2.36 | Dose-dependent effect | 3680
